Results on three compounds are retold here after ChEMBL document CHEMBL4011632, “Design, Synthesis, and Evaluation of Thiazolidine-2,4-dione Derivatives as a Novel Class of Glutaminase Inhibitors” (J Med Chem, 2017).

Active and inactive are the calls of the source. No cut-off for these calls is given here. A value given as a limit tells only on which side of the number the result lay.

Data set [1] is described as follows: Inhibition of recombinant human His-tagged KGA R387A mutant expressed in Escherichia coli BL21(DE3)pLysS using glutamine substrate preincubated for 10 mins followed by substrate addition measured after 60 mins.
The nature of data set [2]: Tmax in Sprague-Dawley rat at 1 mg/kg, po by HPLC-MS analysis. It counts as ADME, organism-based. Conditions: in vivo. A digest of the protocol: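 Male rats (330−380 g, 9−10 weeks old), jugular-vein cannulated 1 day before dosing, n = 3. Dosed iv in DMA/PEG400 (20%/80%, v/v) or po in 1% CMC/0.5% Tween-80. Blood (100 μL) drawn at 0, 2 min, 5 min (iv only), 15 and 30 min, and 1, 2, 4, 6, 8 and 24 h. Plasma measured by LC-MS/MS; parameters from noncompartmental analysis.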

The species named for data set [3] is Homo sapiens. As to the kind of experiment: Selectivity ratio of IC50 for recombinant human His-tagged KGA R387A mutant expressed in Escherichia coli BL21(DE3)pLysS to IC50 for human His-tagged KGA (L123 to L669 residues) expressed in Escherichia coli BL21(DE3)pLysS.
Data set [4] deals with ASPC1. As to the kind of experiment: Synergistic cytotoxicity against human Aspc-1 cells assessed as reduction in cell viability at ED50 in presence of doxorubicin by MTS assay. In kind it is functional. Put shortly: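 AsPC-1 cells treated with compound combinations and viability read by MTS. Combination index at ED50, ED75 and ED90 calculated by the Chou−Talalay method. CI = 1 additive, <1 synergism, >1 antagonism. Representative of three independent experiments.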
(In general: Tetrazolium assays rely on reduction of a dye to a coloured formazan, in cell work by metabolically active cells.)

The test system of data set [5] is Mus musculus. As to the kind of experiment: Toxicity in BALB/CAnN.Cg-Foxn1nu/CrlNarl mouse xenografted with human Aspc-1 cells assessed as loss in body weight at 50 mg/kg, ip once daily administered for 5 days followed by 2 days without dosing for 43 days relative to control. It counts as organism-based, BALB/C. As to conditions: in vivo.
For data set [6], the species on record is Homo sapiens. The experiment in a line: Selectivity ratio of IC50 for recombinant human His-tagged KGA R387L mutant expressed in Escherichia coli BL21(DE3)pLysS to IC50 for human His-tagged KGA (L123 to L669 residues) expressed in Escherichia coli BL21(DE3)pLysS.
Data set [7] deals with Mus musculus. As to the kind of experiment: Toxicity in BALB/CAnN.Cg-Foxn1nu/CrlNarl mouse xenografted with human Aspc-1 cells assessed as overt toxicity at 25 to 50 mg/kg, ip once daily administered for 5 days followed by 2 days without dosing for 43 days. In kind it is organism-based, BALB/C. As to conditions: in vivo.
Data set [8] is described as follows: Inhibition of recombinant human His-tagged KGA S384A mutant expressed in Escherichia coli BL21(DE3)pLysS using glutamine substrate preincubated for 10 mins followed by substrate addition measured after 60 mins.
Data set [9] concerns the target T1, Peroxisome proliferator-activated receptor gamma (Homo sapiens) (UniProt P37231).
T1 sequence (whole entry): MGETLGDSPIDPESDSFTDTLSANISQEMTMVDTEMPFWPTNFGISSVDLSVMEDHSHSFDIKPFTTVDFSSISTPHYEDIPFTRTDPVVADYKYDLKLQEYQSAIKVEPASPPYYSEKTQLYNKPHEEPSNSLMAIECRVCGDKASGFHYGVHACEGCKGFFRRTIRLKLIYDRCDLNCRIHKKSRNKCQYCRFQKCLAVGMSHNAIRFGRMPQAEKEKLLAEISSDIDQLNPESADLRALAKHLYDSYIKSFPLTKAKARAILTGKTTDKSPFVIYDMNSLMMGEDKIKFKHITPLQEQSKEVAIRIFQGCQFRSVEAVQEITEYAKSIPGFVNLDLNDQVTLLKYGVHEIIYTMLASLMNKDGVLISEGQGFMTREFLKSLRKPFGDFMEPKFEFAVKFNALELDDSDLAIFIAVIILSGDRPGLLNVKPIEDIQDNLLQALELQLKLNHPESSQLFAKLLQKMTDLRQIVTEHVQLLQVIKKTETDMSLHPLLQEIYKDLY
The experiment in a line: Transactivation of GAL4-DBD fused human PPARgamma LBD (199 to 477 residues) expressed in African green monkey CV1 cells after 18 to 24 hrs by luciferase reporter gene assay. In kind it is cell-based.

Data set [10] has as its target T2, Peroxisome proliferator-activated receptor alpha (Homo sapiens) (UniProt Q07869).
T2 sequence (whole entry): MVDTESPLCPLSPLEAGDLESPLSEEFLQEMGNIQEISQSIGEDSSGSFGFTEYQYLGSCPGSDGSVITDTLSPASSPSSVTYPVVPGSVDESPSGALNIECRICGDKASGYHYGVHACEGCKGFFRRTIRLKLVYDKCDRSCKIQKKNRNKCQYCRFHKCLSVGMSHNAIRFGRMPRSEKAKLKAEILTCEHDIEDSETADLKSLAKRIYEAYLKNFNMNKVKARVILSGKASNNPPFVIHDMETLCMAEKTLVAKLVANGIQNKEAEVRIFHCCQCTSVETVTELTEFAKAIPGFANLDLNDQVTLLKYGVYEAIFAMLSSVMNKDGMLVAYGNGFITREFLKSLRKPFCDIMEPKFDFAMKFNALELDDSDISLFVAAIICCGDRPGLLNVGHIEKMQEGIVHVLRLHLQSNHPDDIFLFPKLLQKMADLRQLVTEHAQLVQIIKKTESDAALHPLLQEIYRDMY
As to the kind of experiment: Transactivation of GAL4-DBD fused human PPARalpha LBD (193 to 469 residues) expressed in African green monkey CV1 cells after 18 to 24 hrs by luciferase reporter gene assay. It counts as cell-based. On the technique in general: In a reporter assay the amount or activity of a reporter protein is the signal.

Data set [11] concerns the target T3, Peroxisome proliferator-activated receptor delta (Homo sapiens) (UniProt Q03181).
T3 sequence (whole entry): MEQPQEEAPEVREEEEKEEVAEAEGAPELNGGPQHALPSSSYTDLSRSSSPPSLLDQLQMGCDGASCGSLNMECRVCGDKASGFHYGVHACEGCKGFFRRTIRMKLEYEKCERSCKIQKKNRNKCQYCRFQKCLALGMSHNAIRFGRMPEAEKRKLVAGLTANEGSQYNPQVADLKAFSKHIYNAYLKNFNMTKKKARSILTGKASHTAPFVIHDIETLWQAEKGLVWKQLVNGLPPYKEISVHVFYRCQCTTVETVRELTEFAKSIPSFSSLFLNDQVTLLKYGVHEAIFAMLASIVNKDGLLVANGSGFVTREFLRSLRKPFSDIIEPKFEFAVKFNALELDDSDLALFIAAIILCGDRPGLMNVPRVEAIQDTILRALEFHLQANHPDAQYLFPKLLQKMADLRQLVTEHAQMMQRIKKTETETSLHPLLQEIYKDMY
As to the kind of experiment: Transactivation of GAL4-DBD fused human PPARdelta LBD (165 to 441 residues) expressed in African green monkey CV1 cells after 18 to 24 hrs by luciferase reporter gene assay. It counts as cell-based.

The test system of data set [12] is ASPC1. The experiment in a line: Antitumor activity against human Aspc-1 cells xenografted in Balb/cAnN.Cg-Foxn1nu/CrlNarl nude mouse assessed as tumor growth inhibition at 50 mg/kg, ip once daily administered for 5 days followed by 2 days without dosing for 68 days relative to control. As to conditions: read-out: TGI. It counts as functional. Put shortly:
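Male nude mice (7−8 weeks, 18−22 g) received 4.5 × 10^6 AsPC-1 cells sc in the right flank, in HBSS mixed 1:1 with Matrigel. Mice were randomized once mean tumor reached ~100 mm3 (day 1). Dosing was ip once daily, 5 days on/2 days off, with 2% DMSO/PBS as vehicle. Tumors were measured twice weekly, V = ab²/2. %TGI = [1 − ((Tt − T0)/(Ct − C0))] × 100 from median volumes; Student's t test.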

Take `Cc1cc(/C=C2\SC(=O)NC2=O)c(C)n1-c1ccc(-c2ccc(/C=C3\SC(=O)NC3=O)cc2)cc1`: the IC50 is above 50000 nM in data set [1] and 361 nM in [8]. In data set [2], the Tmax came out at 4 h. The Ratio IC50 in data set [3] is above 490; in data set [6] it was 12.5. The CI in [4] is on record as 0.45 - 0.68. Further, the Activity in data set [5] is on record as above 10%; in data set [7] it was “Non-Toxic”.

Take `Cc1cc(/C=C2\SC(=O)NC2=O)c(C)n1-c1ccc(-c2ccc(/C=C3\SC(=O)NC3=O)c(Cl)c2)cc1`: the values for the IC50 in data set [1] and in data set [8] were 10900 nM and 87 nM, respectively. The values for the Ratio IC50 in data set [3] and in data set [6] were 191 and 13.5, respectively. The outcome in data set [9], in data set [10] and in data set [11] was inactive.

`O=C1NC(=O)/C(=C/c2ccc(-c3ccc(-n4c(-c5cccs5)cc(/C=C5\SC(=O)NC5=O)c4-c4cccs4)cc3)cc2)S1`: in data set [12], the inhibition in vivo at 50 mg/kg came out at 49%. Besides, the CI in data set [4] is on record as 0.45 - 0.68. Moreover, the outcome in data set [9], in data set [10] and in [11] was inactive.

As a reminder, the IC50 is the concentration that gives 50% inhibition. The term Tmax denotes the time from dosing to the highest level.
